Hits are enriched below; roughly 3.7% of the tested compounds scored in any of these assays.
CFTR F508del cor = CFTR F508del correction in bronchial cells. 0.36% of 350,000 active. CFBE cells, YFP halide quenching; stimulated with forskolin plus potentiator P3; % fluorescence drop versus neutral controls. activity (quench increase), % at 7.58 µM. AID 720511;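 active = mean added fluorescence quench of at least 8% versus neutral control, with both replicates also reaching 8%; inconclusive = only one of the mean or replicate conditions met; inactive = mean below 8% and not both replicates reaching 8%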;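 note: cells transiently co-express mutant CFTR-F508del with the halide-sensitive YFP; corrector assay measuring rescue of mutant channel to the surface after 24 h compound exposure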
DENV2 CPE rescue = protects cells from dengue virus 2 cytopathic effect; 1.7% of 350,000 active; CPE inhibition, % at 9.99 µM; DENV2-infected cells, cytopathic effect rescue, plate reader; in the data active = CPE inhibition above about 20%, passing the limit was not always enough; inconclusive = no clear call, values can overlap the other calls; tested in BHK-21 cells;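 note: 0% = median of neutral control wells and 100% = median of positive control wells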
ERAP1 inh = ERAP1 (human) enzyme inhibition | Q9NZ08 | recombinant ERAP1, Leu-AMC fluorescence, 60 min | 0.15% of 340,000 active | AID 652197 | inhibition, % at 10.7 µM;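 active = mean replicate inhibition of at least 30%, or all replicates individually reaching that 30% level; inactive = mean below 30% and not every replicate reaching it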;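 note: 0% = neutral control wells and 100% = L-leucinethiol positive control wells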
Target sequence (Q9NZ08 whole entry, looked up): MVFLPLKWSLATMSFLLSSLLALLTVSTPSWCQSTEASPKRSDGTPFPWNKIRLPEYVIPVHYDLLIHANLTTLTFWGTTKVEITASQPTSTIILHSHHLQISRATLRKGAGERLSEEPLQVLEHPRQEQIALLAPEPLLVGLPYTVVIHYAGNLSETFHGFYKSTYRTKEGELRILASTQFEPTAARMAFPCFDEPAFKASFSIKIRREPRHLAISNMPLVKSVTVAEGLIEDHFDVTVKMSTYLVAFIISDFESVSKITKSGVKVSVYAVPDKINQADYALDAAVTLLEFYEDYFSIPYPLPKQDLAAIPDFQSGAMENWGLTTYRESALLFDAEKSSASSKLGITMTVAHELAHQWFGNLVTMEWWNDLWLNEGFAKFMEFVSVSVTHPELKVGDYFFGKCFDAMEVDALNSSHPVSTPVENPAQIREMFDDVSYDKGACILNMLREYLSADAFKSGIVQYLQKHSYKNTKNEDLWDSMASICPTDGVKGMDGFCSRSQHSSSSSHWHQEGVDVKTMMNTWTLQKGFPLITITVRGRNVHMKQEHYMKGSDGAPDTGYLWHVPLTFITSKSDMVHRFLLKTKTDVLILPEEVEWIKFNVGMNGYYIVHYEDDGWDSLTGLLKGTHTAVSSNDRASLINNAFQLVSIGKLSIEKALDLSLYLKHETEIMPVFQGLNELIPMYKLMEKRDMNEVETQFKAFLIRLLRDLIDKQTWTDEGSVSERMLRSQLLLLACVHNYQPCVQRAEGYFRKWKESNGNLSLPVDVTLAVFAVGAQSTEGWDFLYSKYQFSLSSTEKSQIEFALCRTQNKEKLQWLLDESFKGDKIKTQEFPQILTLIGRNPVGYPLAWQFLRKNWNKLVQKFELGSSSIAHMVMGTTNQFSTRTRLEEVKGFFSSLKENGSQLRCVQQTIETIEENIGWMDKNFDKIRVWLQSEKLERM
E-selectin induc = induces E-selectin expression in human endothelial cells. HUVEC E-selectin immunofluorescence imaging; normalized: neutral wells 0, TNF-alpha wells 100. 0.37% of 260,000 active. activation, % at 7.58 µM. AID 686992. P16581;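 active = mean E-selectin-positive cell signal at least 10% of the positive control, reached in at least 60% of replicates, without over 20% cell loss; inconclusive = no rule given, readout overlaps actives, possibly toxicity-flagged; inactive = the rest, including those meeting only one limit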
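Read-out: % PE-positive cells | Test system: HUVEC | Doses: One compound dose added by pin transfer | Buffer or medium: EGM-2 over gelatin coat | Signal: Immunofluorescence imaging | Benchmarks: TNF-alpha, DMSO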
FGF22 binding = FGF22 (human) thermal shift binding. 1.5% of 340,000 active. recombinant FGF22 thermal shift, SYPRO orange fluorescence; percent of sucrose octasulfate shift, DMSO zero. activity (Tm shift, normalised), % at 9.99 µM;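 active = mean Tm shift, scaled 0 neutral to 100 positive control, at about 1.3% or above, every replicate too, limit read from the data; inconclusive = no clear call, values can overlap the other calls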
* hit, by the source's call; ? = inconclusive; · = no result shown.

SMILES | CFTR F508del cor | DENV2 CPE rescue | ERAP1 inh | E-selectin induc | FGF22 binding
O=C(CCN1CCCCC1)NCC[C@H]1CC[C@@H](NC(=O)C2CCCC2)[C@H](CO)O1 | -2 | 7 | 7 | 0 | 0
CCCC(=O)N1CCC2(CC1)CN(S(C)(=O)=O)[C@H](CO)c1c2c2ccc(OC)cc2n1C | 1 | 59* | · | 0 | 0
Cc1cccc(S(=O)(=O)N[C@H]2CC[C@@H](CCNC(=O)c3cnccn3)O[C@@H]2CO)c1 | 1 | -2 | 0 | 0 | 0
COc1cc(/C=C/C(=O)OCC(=O)Nc2ccc(Cl)cn2)ccc1O | -2 | -6 | 1 | 47* | 0
Cc1cccc(S(=O)(=O)N2C[C@H]3[C@@H](c4ccccc42)[C@@H](CO)N3Cc2cccnc2)c1 | 1 | 27* | -3 | 0 | -1
C[C@@H]1CCCCO[C@H](CN(C)S(=O)(=O)c2ccc(Cl)cc2)[C@H](C)CN([C@H](C)CO)C(=O)c2cc(NS(=O)(=O)c3ccc(Cl)cc3)ccc2O1 | -2 | -20 | · | 0 | 30*
CC(C)NC[C@H]1[C@@H](c2ccc(C3=CCCC3)cc2)[C@@H](CO)N1C(=O)CC1CC1 | 1 | -2 | 4 | 0 | ·
COc1ccc(NC(=O)N(C)C[C@@H]2Oc3ccc(NC(=O)Nc4ccc(F)cc4)cc3CC(=O)N([C@H](C)CO)C[C@@H]2C)cc1 | -2 | -3 | 4 | 0 | 0
S=C(NCc1ccccc1Cl)NC1CCCC1 | 0 | 7 | -2 | 0 | 43*
C[C@H]1CN([C@@H](C)CO)C(=O)c2cccc(NC(=O)Nc3ccc(C(F)(F)F)cc3)c2O[C@H]1CN(C)C(=O)Nc1ccc(C(F)(F)F)cc1 | -1 | 2 | 1 | 0 | 0
NC(=O)c1ccc(NC(=O)COC(=O)c2ccccc2SCC(=O)N2CCCC2)cc1 | -2 | 14 | -4 | 1 | 0
CC(C)NC(=O)N[C@H]1CC[C@@H](CCn2cc(-c3ccc(F)cc3)nn2)O[C@@H]1CO | 0 | 9 | 1 | -1 | 1
COc1ccc2c3c([nH]c2c1)[C@@H](CO)N(S(=O)(=O)c1ccc(C)cc1)CC31CN(C(=O)Cc2cccnc2)C1 | 1 | -5 | 1 | 0 | 0
COCCNC(=O)CCC1CCN(C/C=C/c2ccccc2OC)CC1 | 2 | 29* | -1 | 0 | 0
CSc1nc2c(cnn2-c2ccc(C)c(C)c2)c(=O)[nH]1 | 3 | -6 | 0 | 48* | 0
COCCNC(=O)C[C@@H]1CC[C@@H]2[C@@H](COc3ccc(NC(=O)C4CCOCC4)cc3C(=O)N2C)O1 | -1 | 21* | 2 | 0 | 0
CCCC#Cc1ccc2c(c1)O[C@@H](CN(C)S(=O)(=O)c1cccc(F)c1)[C@H](C)CN([C@@H](C)CO)S2(=O)=O | 4 | 30* | -2 | 0 | -1
CCOC(=O)C1(C)/C(=N/Nc2ccccc2OC)C(=O)C(=O)N1c1ccccc1 (stereo not drawn) | -1 | -5 | -2 | 3 | 43*
CC(C)NC(=O)N1CC[C@H]2[C@@H]1c1cc(C#Cc3cccnc3)ccc1N(C)[C@H]2CO | -2 | 4 | · | 1 | 0
O=C(C[C@H]1CC[C@@H](NC(=O)c2ccccn2)[C@@H](CO)O1)NCc1cc(F)cc(F)c1 | -2 | -10 | 8 | 1 | 0
CCc1ccc(C(=O)NNC(=S)Nc2ccc(S(N)(=O)=O)cc2)s1 | 5 | -6 | -2 | · | 1.8*
C[C@@H]1CN([C@@H](C)CO)C(=O)c2cc(NC(=O)NC3CCCCC3)ccc2O[C@@H]1CN(C)S(=O)(=O)c1ccc(Cl)cc1 | -1 | -3 | 2 | 27* | 0
COC(=O)c1ccc([C@H]2CC(=O)O2)cc1 | 0 | 76* | -1 | · | 0
COc1ccc(CN(C)C[C@H]2Oc3ccc(NC(=O)C4CCCCC4)cc3C(=O)N([C@@H](C)CO)C[C@H]2C)cc1 | 2 | 25* | 0 | 1 | 0
O=C(c1ccccc1)N1CC2(C1)[C@H](c1ccccc1)[C@@H](CO)N2C(=O)CC1CC1 | -1 | 26* | 0 | 0 | 0
SMILES | CFTR F508del cor | DENV2 CPE rescue | ERAP1 inh | E-selectin induc | FGF22 binding
CC(C)C(=O)Nc1ccc2c(c1)C(=O)N(C)[C@H]1CC[C@H](CC(=O)Nc3ccccc3F)O[C@@H]1CO2 | -2 | 78* | 2 | 0 | 0
CN1CCN(C(=O)C[C@@H]2CC[C@@H]3[C@H](COC[C@H](O)CN3C(=O)Nc3cc(Cl)cc(Cl)c3)O2)CC1 | 0 | 0 | 1 | 0 | 0
COC(=O)[C@H]1[C@H](CO)[C@H]2Cn3c(ccc(-c4ccncc4)c3=O)[C@H]2N1Cc1ccccc1F | 4 | -16 | 30* | 0 | 0
Cc1ccc(S(=O)(=O)N(C)C[C@@H]2Oc3ccc(N(C)C)cc3C(=O)N([C@@H](C)CO)C[C@@H]2C)cc1 | 0 | -6 | -1 | -14 | 0
C[C@@H]1CN([C@H](C)CO)C(=O)c2cccc(NS(=O)(=O)c3cn(C)cn3)c2O[C@H]1CN(C)C(=O)Nc1ccc2c(c1)OCO2 | 2 | 72* | -1 | ? | 0
COc1ccc(OC)c(N=C(N)N=C(N)N)c1 | -3 | -13 | 5 | 0 | 0
C[C@@H]1CCCCO[C@@H](CN(C)C(=O)Nc2ccccc2)[C@H](C)CN([C@@H](C)CO)C(=O)c2cc(NS(C)(=O)=O)ccc2O1 | -3 | 43* | -2 | 0 | 0
COc1ccc(C2=CC(=O)C[C@H](c3ccc(OC)cc3)C2)cc1 | 2 | 7 | 0 | 0 | 0
CCCCCCCCCCOC(=O)Cn1c(COc2cccc(C)c2)[n+](C)c2ccccc21 | -3 | -7 | 30* | 2 | -1
N#C[C@H]1[C@@H](c2ccccc2C2=CCCCC2)[C@@H](CO)N1C(=O)NC1CCCC1 | 4 | 22* | -1 | 0 | 0
CC(=O)N(C)C[C@H]1Oc2cc(C#Cc3cccnc3)ccc2S(=O)(=O)N([C@@H](C)CO)C[C@@H]1C | 4 | -7 | 0 | 1 | 0
O=C(CC1CC1)N1[C@@H](CO)[C@@H](c2ccccc2)C12CN(Cc1cc(F)ccc1F)C2 | 4 | -10 | -15 | 0 | 0
COc1cccc(-c2ccc([C@@H]3[C@H]4CN(C(=O)c5ccc(F)cc5)CCCCN4[C@H]3CO)cc2)c1 | -1 | 6 | -1 | 0 | 0
CC(C)[C@H](CO)NC(=O)[C@H]1O[C@@H](n2ccc(N)nc2=O)[C@H](O)[C@@H]1O | -3 | 2 | 0 | 1 | 0
Cc1cccc(/C=C/C(=O)c2ccc(NC3=NCCCS3)cc2)c1 | · | 4 | 35* | · | 0
CS(=O)(=O)N1CCN(c2ccccc2[N+](=O)[O-])CC1 | -2 | -2 | -1 | · | 43*
CC(=O)c1ccc(NC(=O)C[n+]2ccc(N(C)C)cc2)cc1 | -1 | -2 | -2 | 4 | 0
C[C@@H](NC(=O)[C@@H]1N[C@@H]2c3ccc(-c4ccncc4)c(=O)n3C[C@@H]2[C@H]1CO)c1ccccc1 | -1 | 9 | 0 | -1 | 0
CCC(=O)Nc1ccc2c(c1)C(=O)N(C)[C@@H]1CC[C@@H](CC(=O)NCc3ccc(OC)cc3)O[C@@H]1CO2 | 0 | 2 | -1 | 0 | 0

High-throughput results from PubChem.
